According to ChEMBL document CHEMBL1926614, “Substituted thiazoles V. synthesis and antitumor activity of novel thiazolo[2,3-b]quinazoline and pyrido[4,3-d]thiazolo[3,2-a]pyrimidine analogues” (2012):
Activity calls are given as the source filed them. The rule behind the calls is not given here.

Key:
Type in all cases: functional
[1] = Cytotoxicity against human CNS cancer cells after 48 hrs by coulter counting; settings: Cancer cell lines
Summary of the method: (§1)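 NCI 60-cell-line panel covering nine tumour subpanels, tested over a 5-log dose range. Compounds were dissolved in DMSO and diluted in phosphate-buffered saline to a final DMSO below 1%. Wells held 6 × 10⁴ cells/ml and were run in duplicate. Controls contained PBS and DMSO at matching dilutions. Incubation was at 37 °C in humidified 5% CO₂. GI₅₀, TGI and LC₅₀ were reported.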

[2] = Cytotoxicity against human melanoma cells after 48 hrs by coulter counting; settings: Melanoma cell; summary of the method: as §1
[3] = Cytotoxicity against human renal cancer cells after 48 hrs by coulter counting; settings: Cancer cell lines; summary of the method: as §1
[4] = Cytotoxicity against human ovarian cancer cells after 48 hrs by coulter counting; settings: Cancer cell lines; summary of the method: as §1
[5] = Cytotoxicity against human prostate cancer cells after 48 hrs by coulter counting; settings: Cancer cell lines; summary of the method: as §1
[6] = Cytotoxicity against human breast cancer cells after 48 hrs by coulter counting; settings: Cancer cell lines; summary of the method: as §1
NSCLC = assay: Cytotoxicity against human NSCLC cells after 48 hrs by coulter counting; summary of the method: as §1
UACC-257 = assay: Growth inhibition of human UACC257 cells at 10 uM after 48 hrs by coulter counting
Summary of the method: (§2)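 Single-dose screen in the NCI 60 human tumor cell line panel (nine subpanels). Compounds dissolved in DMSO and diluted in phosphate buffered saline, keeping final DMSO below 1%. Added in duplicate wells to cells at 6 × 10⁴ cells/ml. Controls held PBS and DMSO at matching dilutions. Incubated at 37 °C, humidified, 5% CO₂. Reported as percent growth of treated cells.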

UACC-62 = assay: Growth inhibition of human UACC62 cells at 10 uM after 48 hrs by coulter counting; summary of the method: as §2
K562 = assay: Growth inhibition of human K562 cells at 10 uM after 48 hrs by coulter counting; settings: K562, 48 h, read-out: GI
Summary of the method: (§3)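 Single-dose primary screen across the full NCI 60-cell-line panel. Stocks were made in DMSO and diluted in PBS to a final DMSO below 1%. Cultures at 6 × 10⁴ cells/ml were run in duplicate wells alongside PBS/DMSO vehicle controls at 37 °C in humidified 5% CO₂. Data were expressed as percent growth of treated cells.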

RPMI-8226 = assay: Growth inhibition of human RPMI8226 cells at 10 uM after 48 hrs by coulter counting; summary of the method: as §3
SR = assay: Growth inhibition of human SR cells at 10 uM after 48 hrs by coulter counting; summary of the method: as §2
A549 = assay: Growth inhibition of human A549 cells at 10 uM after 48 hrs by coulter counting; settings: A549, 48 h, read-out: GI; summary of the method: as §3
EKVX = assay: Growth inhibition of human EKVX cells at 10 uM after 48 hrs by coulter counting; settings: read-out: GI; summary of the method: as §3
HOP-62 = assay: Growth inhibition of human HOP62 cells at 10 uM after 48 hrs by coulter counting; summary of the method: as §3
NCI-H226 = assay: Growth inhibition of human NCI-H226 cells at 10 uM after 48 hrs by coulter counting; settings: NCI-H226, 48 h, read-out: GI; summary of the method: as §3
[7] = Growth inhibition of human NCI-322M cells at 10 uM after 48 hrs by coulter counting; settings: read-out: GI; summary of the method: as §3
NCI-H460 = assay: Growth inhibition of human NCI-H460 cells at 10 uM after 48 hrs by coulter counting; summary of the method: as §3
NCI-H522 = assay: Growth inhibition of human NCI-H522 cells at 10 uM after 48 hrs by coulter counting; settings: NCI-H522, 48 h, read-out: GI; summary of the method: as §3
HCT-116 = assay: Growth inhibition of human HCT116 cells at 10 uM after 48 hrs by coulter counting; summary of the method: as §3
HT-29 = assay: Growth inhibition of human HT-29 cells at 10 uM after 48 hrs by coulter counting; summary of the method: as §3
KM12 = assay: Growth inhibition of human KM12 cells at 10 uM after 48 hrs by coulter counting; summary of the method: as §3
SNB-19 = assay: Growth inhibition of human SNB19 cells at 10 uM after 48 hrs by coulter counting; settings: SNB-19, 48 h, read-out: GI; summary of the method: as §3
LOX IMVI = assay: Growth inhibition of human LOXIMVI cells at 10 uM after 48 hrs by coulter counting; summary of the method: as §3
M14 = assay: Growth inhibition of human M14 cells at 10 uM after 48 hrs by coulter counting; summary of the method: as §3
MDA-MB-435 = assay: Growth inhibition of human MDA-MB-435 cells at 10 uM after 48 hrs by coulter counting; summary of the method: as §3
SK-MEL-2 = assay: Growth inhibition of human SK-MEL-2 cells at 10 uM after 48 hrs by coulter counting; settings: SK-MEL-2, 48 h, read-out: GI; summary of the method: as §3
SK-MEL-28 = assay: Growth inhibition of human SK-MEL-28 cells at 10 uM after 48 hrs by coulter counting; settings: SK-MEL-28, 48 h, read-out: GI; summary of the method: as §3
SK-MEL-5 = assay: Growth inhibition of human SK-MEL-5 cells at 10 uM after 48 hrs by coulter counting; settings: SK-MEL-5, 48 h, read-out: GI; summary of the method: as §3
NCI/ADR-RES = assay: Growth inhibition of human NCI/ADR-RES cells at 10 uM after 48 hrs by coulter counting; summary of the method: as §3
A498 = assay: Growth inhibition of human A498 cells at 10 uM after 48 hrs by coulter counting; settings: A498, 48 h, read-out: GI; summary of the method: as §3
CAKI-1 = assay: Growth inhibition of human Caki1 cells at 10 uM after 48 hrs by coulter counting; summary of the method: as §3
UO-31 = assay: Growth inhibition of human UO31 cells at 10 uM after 48 hrs by coulter counting; summary of the method: as §2
DU-145 = assay: Growth inhibition of human DU145 cells at 10 uM after 48 hrs by coulter counting; summary of the method: as §3
OVCAR-3 = assay: Growth inhibition of human OVCAR3 cells at 10 uM after 48 hrs by coulter counting; summary of the method: as §3
786-0 = assay: Growth inhibition of human 786-0 cells at 10 uM after 48 hrs by coulter counting; settings: 786-0, 48 h, read-out: GI; summary of the method: as §3
SN12C = assay: Growth inhibition of human SN12C cells at 10 uM after 48 hrs by coulter counting; settings: read-out: GI; summary of the method: as §3
[8] = Cytotoxicity against human leukemia cells after 48 hrs by coulter counting; settings: Leukemia cell; summary of the method: as §1
[9] = Cytotoxicity against human colon cancer cells after 48 hrs by coulter counting; settings: Cancer cell lines; summary of the method: as §1
[10] = read-out: LC50 (the source's name)

CCN1CC2=C(N=C3SC=C(C)N3C2c2ccc(OC)c(OC)c2)/C(=C/c2ccc(OC)c(OC)c2)C1 (configuration not stated)
GI50 [1]: 5.7 µM | LC50 [1]: > 100 µM | TGI [1]: 40.1 µM | GI50 [2]: 2.7 µM | TGI [2]: 10.8 µM | CC50 [2, 10]: 54.4 µM | GI50 [3]: 2.5 µM | LC50 (concentration giving 50% net cell kill) [3]: 47.1 µM | TGI [3]: 8.9 µM | GI50 [4]: 3.8 µM | TGI [4]: 49.7 µM | CC50 [4, 10]: > 100 µM | GI50 [5]: 2.8 µM | LC50 (concentration killing 50% of cells) [5]: 79.2 µM | TGI [5]: 53.4 µM | GI50 [6]: 5.7 µM | TGI [6]: 49.5 µM | CC50 [6, 10]: 68.2 µM | GI50 (NSCLC): 3 µM | TGI (NSCLC): 44.2 µM | CC50 (NSCLC; [10]): 86.5 µM | growth inhibition (GI) (UACC-257): Active | growth inhibition (GI) (UACC-62): Active | inhibition of growth at 10 µM (K562): 96.4% | growth inhibition (GI) (RPMI-8226): Active | growth inhibition (GI) (SR): Active | inhibition of growth at 10 µM (A549): 93.2% | inhibition of growth at 10 µM (EKVX): 37.5% | growth inhibition (GI) (HOP-62): Active | inhibition of growth at 10 µM (NCI-H226): 98.2% | inhibition of growth at 10 µM [7]: 63.6% | growth inhibition (GI) (NCI-H460): Active | inhibition of growth at 10 µM (NCI-H522): 61.7% | growth inhibition (GI) (HCT-116): Active | growth inhibition (GI) (HT-29): Active | growth inhibition (GI) (KM12): Active | inhibition of growth at 10 µM (SNB-19): 61% | growth inhibition (GI) (LOX IMVI): Active | growth inhibition (GI) (M14): Active | growth inhibition (GI) (MDA-MB-435): Active | inhibition of growth at 10 µM (SK-MEL-2): 27.4% | inhibition of growth at 10 µM (SK-MEL-28): 96.5% | inhibition of growth at 10 µM (SK-MEL-5): 87.2% | growth inhibition (GI) (NCI/ADR-RES): Active | inhibition of growth at 10 µM (A498): 53.8% | growth inhibition (GI) (CAKI-1): Active | growth inhibition (GI) (UO-31): Active | growth inhibition (GI) (DU-145): Active | growth inhibition (GI) (OVCAR-3): Active | inhibition of growth at 10 µM (786-0): 69.9% | inhibition of growth at 10 µM (SN12C): 93.7% | GI50 [8]: 4 µM | TGI [8]: 81.9 µM | CC50 [8, 10]: > 100 µM | GI50 [9]: 2.1 µM | LC50 (concentration giving 50% net cell kill) [9]: 35.3 µM | TGI [9]: 5.6 µM
